High-throughput results deposited in PubChem by several laboratories.
This is one part of a sample in which hits are shown more often than they occur.
H69AR growth 86K: growth inhibitors of human H69AR lung tumor cells. 6% of 85,000 active. viability, % at 10 µM. AID 598. H69AR lung tumor viability, ATP luminescence, 72 h; hits give low values;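 active = viability at or below 40%; inactive = viability above 40%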;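 also: multidrug resistant small cell line overexpressing MRP-1 efflux transporter; 100% = mean luminescence of untreated control wells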
HUVEC prolif 384: blocks proliferation of human endothelial cells; HUVEC proliferation, CellTiter-Glo luminescence, 72 h; hits give low values; viability, % at 10 µM (by protocol); 1.1% of 86,000 active; AID 648;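 active = viability at or below 30%; inactive = viability above 30%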;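 also: 100% = median luminescence of DMSO-only cell control wells on each plate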
PTEN del growth: suppresses growth of cells with PTEN deletion | HCT116 PTEN-null viability, CellTiter-Glo, 60 h; hits give low values | viability, % at 10 µM | 1.2% of 140,000 active | AID 827;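 active = viability at or below a set limit, 4 SD under the median of all tested compounds, cut at about 3.7% in these data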;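 also: PTEN knockout HCT116 line with beta catenin targeted HCT116 as companion control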
bCat KO growth: beta-catenin-lacking colon tumor cell growth suppression | HCT116 beta-catenin knockout viability, CellTiter-Glo, 60 h; hits give low values | viability, % at 10 µM | 1.5% of 140,000 active;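 active = viability at or under a set limit, the compound median less 4 SD, cut at about 6% in these data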;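 also: 0% = Hyamine 1622 control at 20 µM and 100% = untreated cell control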
Lung fibro prol: blocks proliferation of human lung fibroblasts. LL 47 human lung fibroblast viability, ATP luminescence; hits give low values. AID 719. 1.1% of 85,000 active. viability, % at 10 µM;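 active = viability at or below 50% in the single dose screen; inactive = viability above 50%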;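 also: compound exposure lasted 72 h before the ATP readout; 100% = median luminescence of untreated cell-only wells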
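Material: Human LL 47 lung fibroblast cells | Input: 1,150 cells/well | Buffer or medium: IMEM plus 15% FBS | Compound dosing: 0.1% DMSO in all compound wells | Times: Overnight cell rest, 72 h compound treatment at 37 °C | Signal: CellTiter-Glo luminescence measuring cellular ATP | Measure: % viability versus median cells-only luminescence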
Pyk2 oligo antag: antagonists of human Pyk2 oligomerization | Q14289 | Q293 cells, Pyk2 FERM NanoBiT luminescence; hits give low values | z-score (the deposit names both 25 µM and 10 µM) | 0.83% of 99,000 active;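 active = Z-score of -3 or lower, scaled per plate to the spread of control and sample wells; inactive = z-score above -3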;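 also: negative z-score means lost luminescence so less FERM oligomerization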
Target sequence (Q14289 whole entry, looked up): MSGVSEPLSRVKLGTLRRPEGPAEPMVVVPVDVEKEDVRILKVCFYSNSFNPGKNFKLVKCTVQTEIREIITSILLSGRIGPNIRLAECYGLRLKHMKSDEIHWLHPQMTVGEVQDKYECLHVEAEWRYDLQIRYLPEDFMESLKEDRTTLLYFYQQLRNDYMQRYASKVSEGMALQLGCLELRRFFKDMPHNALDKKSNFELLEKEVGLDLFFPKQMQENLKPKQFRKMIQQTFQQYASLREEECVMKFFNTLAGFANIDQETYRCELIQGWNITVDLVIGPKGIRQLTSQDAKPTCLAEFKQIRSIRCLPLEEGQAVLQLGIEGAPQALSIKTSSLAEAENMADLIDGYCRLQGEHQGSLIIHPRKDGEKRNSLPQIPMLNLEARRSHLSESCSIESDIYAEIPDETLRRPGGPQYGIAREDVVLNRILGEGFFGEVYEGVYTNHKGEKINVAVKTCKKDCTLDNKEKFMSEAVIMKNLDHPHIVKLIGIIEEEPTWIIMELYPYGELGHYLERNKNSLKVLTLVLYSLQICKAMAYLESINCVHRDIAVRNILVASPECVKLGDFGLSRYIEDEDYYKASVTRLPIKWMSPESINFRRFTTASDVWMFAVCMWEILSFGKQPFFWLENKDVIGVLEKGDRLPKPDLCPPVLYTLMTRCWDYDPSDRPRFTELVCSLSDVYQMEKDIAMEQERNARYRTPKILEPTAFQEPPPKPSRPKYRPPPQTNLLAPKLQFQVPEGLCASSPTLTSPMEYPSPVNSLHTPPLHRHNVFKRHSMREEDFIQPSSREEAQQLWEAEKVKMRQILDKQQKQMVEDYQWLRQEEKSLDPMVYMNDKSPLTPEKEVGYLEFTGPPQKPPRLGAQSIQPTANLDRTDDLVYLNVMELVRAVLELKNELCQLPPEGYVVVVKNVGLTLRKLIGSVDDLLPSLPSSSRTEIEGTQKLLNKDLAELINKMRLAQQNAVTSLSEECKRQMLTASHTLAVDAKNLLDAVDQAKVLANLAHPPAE
Numbers without * were called inactive; · = not tested or not shown.

SMILES | H69AR growth 86K | HUVEC prolif 384 | PTEN del growth | bCat KO growth | Lung fibro prol | Pyk2 oligo antag
O=C(Nc1ccccc1-c1nc2ccccc2s1)C1=COCCO1 | · | · | 83.1 | 82.0 | · | ·
Cc1cc(N2CCN(c3ccccc3)CC2)nc(-c2ccccc2O)n1 | 88.5 | 107.8 | 55.7 | 72.4 | 101.6 | 0.22
Cn1c(Oc2ccccc2NCc2cc(Br)ccc2O)cc(=O)n(C)c1=O | 42.5 | 81.7 | 92.9 | 88.5 | 96.7 | -3.06*
CCCCN(CCCC)S(=O)(=O)c1ccc(NC(=O)c2cccs2)cc1 | 25.7* | 78.4 | 7.3 | 7.8 | 88.2 | -3.16*
COc1ccc(OCCn2c(=N)n(CCO)c3ccccc32)cc1 | 80.5 | 107.5 | 83.9 | 75.3 | 97.2 | -0.23
CCOc1ccc(N2C(=O)CC(SC(=NC)Nc3ccc(F)cc3)C2=O)cc1 (stereo unspecified) | 91.5 | 90.3 | 81.0 | 87.7 | 95.3 | -2.2
O=C(Cn1nc(Cl)nc1Cl)c1cc2ccccc2oc1=O | 31.8* | 90.5 | 86.8 | 93.0 | 98.9 | -0.36
CSc1ccc(/C=C(/NC(=O)c2ccc(C)cc2)C(=O)Nc2cccc(C)c2)cc1 | · | · | 89.0 | 95.8 | · | ·
CC(=O)Nc1ccccc1/C=C/c1ccc2c(C)cc(C)c(O)c2n1 | · | · | 3.3* | 11.8 | · | ·
O=C(Nc1ccccc1N1CCOCC1)c1cc(-c2ccco2)nc2ccccc12 | 5.8* | 71.2 | 52.0 | 62.8 | 93.5 | -0.58
Cc1nn(Cc2ccc(F)cc2)c(Cl)c1/C=N/NC(=O)c1cccnc1 | · | · | 99.2 | 98.8 | · | ·
Fc1ccc(-c2cc3nc(-c4ccccc4)cc(N4CCN(CCN5CCOCC5)CC4)n3n2)cc1 | 25.6* | 31.8 | 1.6* | 1.7* | 56.7 | 0.23
NC(=O)C1CCN(C(=O)OCc2ccccc2)CC1 | · | · | 90.3 | 103.9 | · | 0.07
O=C(/C=C/c1ccc(Cl)cc1)c1cccnc1 | 38.3* | 62.8 | 0.7* | 0.5* | 24.8* | -1.19
O=C(CSc1ccc2nnc(-c3ccc(Cl)cc3)n2n1)N1CCCc2ccccc21 | · | · | 2.2* | 2.4* | · | ·
COc1cc2cc(C(c3nnnn3C3CCCC3)N3CCc4ccccc43)c(=O)[nH]c2cc1OC (stereo unspecified) | 30.9* | 68.0 | 83.5 | 77.5 | 36.5* | 0.34
Cc1nc(NC(=O)/C=C/c2ccccc2)n[nH]1 | · | · | 85.6 | 78.3 | · | ·
O=c1oc2ccccc2cc1-c1csc(Nc2nc3c(F)cccc3s2)n1 | · | · | 2.5* | 5.1* | · | ·
Cc1cccc(C)c1OCC(O)CN1CCC(CN2C(=O)c3cccc4cccc(c34)C2=O)CC1 (stereo unspecified) | · | · | 1.2* | 1.1* | · | 0.31
CC1CN(S(=O)(=O)c2ccc(NC(=O)c3cc(-c4ccccc4O)n[nH]3)cc2)CC(C)O1 (stereo unspecified) | 11.6* | 55.3 | 8.4 | 16.9 | 73.9 | -3.07*
CCOc1ccc(/C(O)=C2/C(=O)C(=O)N(CC3CCCO3)C2c2cccs2)cc1 (stereo unspecified) | · | · | 96.8 | 80.2 | · | ·
CCn1c(COc2ccc(C)cc2)nnc1SCC(=O)Nc1cc(OC)ccc1OC | 18.4* | 92.9 | 55.3 | 58.1 | 94.0 | -0.38
Cc1cccc(/C=c2\s/c(=C\C(=O)C(C)(C)C)[nH]c2=O)c1 | 6.8* | 60.6 | 26.2 | 28.7 | 74.1 | -1.74
c1ccc2[nH]c(CSc3ncnc4c3oc3ccccc34)nc2c1 | 58.5 | 87.9 | 59.1 | 63.5 | 90.3 | -0.88
COc1ccc(C2c3c(-c4cc(Cl)c(C)cc4O)n[nH]c3C(=O)N2Cc2cccnc2)cc1OC (stereo unspecified) | 99.5 | 96.3 | 68.8 | 75.2 | 98.5 | -3.86*
SMILES | H69AR growth 86K | HUVEC prolif 384 | PTEN del growth | bCat KO growth | Lung fibro prol | Pyk2 oligo antag
COc1ccc(/C=C(/NC(=O)c2ccccc2)C(=O)NC2CCS(=O)(=O)C2)cc1 (stereo unspecified) | · | · | 98.2 | 94.5 | · | ·
C=CCn1c(N)c(C(=O)NCC2CCCO2)c2nc3ccccc3nc21 (stereo unspecified) | 68.3 | 63.4 | 66.2 | 62.2 | 95.8 | -1.45
COc1ccc(-n2ncc3c(NCc4ccco4)ncnc32)cc1 | 61.9 | 88.3 | 94.0 | 96.8 | 102.8 | -0.3
CCCCCCCCCCCCCCCC(O)C(N)CO (stereo unspecified) | · | · | 1.5* | 1.9* | · | ·
COc1ccccc1C(=O)Nc1cc2ccccc2oc1=O | 31.9* | 80.2 | 37.9 | 49.0 | 99.6 | 0.24
COC(=O)[C@@H]1CC[C@H](C)[C@@H](c2ccc(C)cc2)N1C(=O)c1ccc(/C=N/O[C@@H](C)c2cn([C@H](CO)Cc3ccccc3)nn2)cc1 | · | · | 8.1 | 16.7 | · | ·
CCCc1[nH]nc2c1C(c1cn[nH]c1-c1ccc(F)cc1)C(C#N)=C(N)O2 (stereo unspecified) | 31.9* | 74.2 | 61.0 | 69.3 | 75.0 | ·
CCOc1ccc(S(=O)(=O)Nc2cc(OC)ccc2OC)cc1 | 22.9* | 49.7 | 8.6 | 14.1 | 100.1 | -0.59
